Calls of active or inactive are those of the source.
Legend:
[1] = tested on: Onchocerca ochengi; test: Antiparasitic activity against Onchocerca ochengi assessed as effect on microfilarial mobility at 5 ug/ml measured every 24 hrs for 120 hrs by inverted microscopic analysis; assay type: functional
In short: (§1)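 Microfilariae isolated from cattle skin snips; ≥15 per well cocultured on a confluent monkey kidney epithelial feeder layer in RPMI-1640 complete medium (25 mM HEPES, 5% newborn calf serum, pH 7.4) with compound, 37 °C, 5% CO2, 5 days, no medium change. Motility scored by inverted microscope every 24 h. Viability checked at 120 h. Duplicate wells. Active = 100% motility loss versus control.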

[2] = tested on: Onchocerca ochengi; test: Antiparasitic activity against Onchocerca ochengi assessed as effect on microfilarial mobility at 10 ug/ml measured every 24 hrs for 120 hrs by inverted microscopic analysis; assay type: functional; in short: as §1
[3] = biological target: T1, Chitinase (Onchocerca volvulus, UniProt Q25615); test: Inhibition of Onchocerca volvulus L3 larvae chitinase using 4-methylumbelliferyl-N,N',N''-beta-chitotrioside as a profluorescent substrate after 10 mins by fluorometric analysis
T1 sequence (Q25615 whole entry): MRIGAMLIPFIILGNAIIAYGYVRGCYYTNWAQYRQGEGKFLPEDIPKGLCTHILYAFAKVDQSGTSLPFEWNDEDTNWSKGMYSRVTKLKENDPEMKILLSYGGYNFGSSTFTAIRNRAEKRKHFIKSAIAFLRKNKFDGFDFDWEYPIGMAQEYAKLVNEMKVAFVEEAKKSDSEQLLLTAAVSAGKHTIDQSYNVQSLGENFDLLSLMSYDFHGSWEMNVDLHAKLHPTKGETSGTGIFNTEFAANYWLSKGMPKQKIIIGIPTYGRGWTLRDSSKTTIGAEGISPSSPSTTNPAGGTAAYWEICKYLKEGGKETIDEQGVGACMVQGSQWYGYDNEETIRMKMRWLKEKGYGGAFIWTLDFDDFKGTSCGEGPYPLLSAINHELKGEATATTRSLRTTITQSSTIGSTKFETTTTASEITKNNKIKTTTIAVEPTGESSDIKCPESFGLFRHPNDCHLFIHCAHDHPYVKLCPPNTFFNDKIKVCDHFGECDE
In short: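 OvCHT1 (1.25 units) with 20 μM 4-methylumbelliferyl-N,N',N''-β-chitotrioside in 200 mM NaCl, 20 mM Na3PO4 (pH 6.0), 1.0 mM EDTA and 0.5% DMSO at 37 °C. Screening used 25 μM compound, with a no-compound blank. Fluorescence increase is read over 10 min (ex 350 nm, em 440 nm). Triplicate reactions.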

[4] = tested on: HEK-293T; test: Protonophoric activity in human HEK293T cells assessed as mitochondrial membrane depolarization at 200 uM after 10 mins by flow cytometric analysis; assay type: functional, cell-based
In short: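 HEK-293T/17 cells trypsinized and resuspended at 1 × 10^6 cells/mL in PBS. Compound exposure is 10 min at 37 °C, with valinomycin as the depolarization control. JC-1 is then added for another 10 min at 37 °C. Cells are washed and analysed by flow cytometry in the green (FITC) and red (PE) channels for mitochondrial membrane polarization.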

[5] = tested on: HEK-293T; test: Protonophoric activity in human HEK293T cells assessed as mitochondrial membrane depolarization at 50 uM after 10 mins by flow cytometric analysis; assay type: functional, cell-based
In short: (§2)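 HEK-293T/17 cells were trypsinized and resuspended at 1 × 10^6/mL in PBS. They were exposed to 50 μM compound (valinomycin control 200 nM) for 10 min at 37 °C, then stained with the JC-1 potential probe for 10 min at 37 °C. Cells were washed and analysed by flow cytometry using FL-1 green and FL-2 red channels.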

[6] = tested on: Onchocerca volvulus; test: Antiparasitic activity against Onchocerca volvulus assessed as inhibition of L3 to L4 larval molting at 100 uM after 6 days by using inverted microscopic analysis; assay type: functional
In short: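 Cryopreserved O. volvulus L3 larvae thawed at 37 °C, washed in NCTC/IMDM (1:1) with glutamine, penicillin and streptomycin, then set at […] worms per well in complete medium with 20% heat-inactivated FCS. Each well received 1.5 × 10^5 normal PBMCs; 10 wells per treatment, with DMSO and medium controls. Incubated at 37 °C in 5% CO2 for 6 days. Molting is scored by inverted microscopy as L4 larvae plus empty L3 casts.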

[7] = tested on: Onchocerca volvulus; test: Antiparasitic activity against Onchocerca volvulus assessed as larval toxicity at 100 uM after 6 days by using inverted microscopic analysis; assay type: functional, organism-based
[8] = tested on: Onchocerca volvulus; test: Antiparasitic activity against Onchocerca volvulus assessed as inhibition of L3 to L4 larval molting at 25 uM after 6 days by using inverted microscopic analysis; assay type: functional, organism-based
In short: (§3)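 Cryopreserved L3 thawed at 37 °C and washed. 5–10 larvae per well in complete medium with 20% heat-inactivated FCS plus 1.5 × 10^5 normal PBMCs. 10 wells per treatment. Compounds tested singly or as a 1:1 pair. DMSO and medium controls included. Incubated at 37 °C, 5% CO2. Molting scored on day 6 by inverted microscope as L4 plus empty L3 cast. Reported as percent molting.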

[9] = tested on: Onchocerca volvulus; test: Antiparasitic activity against Onchocerca volvulus assessed as inhibition of L3 to L4 larval molting at 50 uM after 6 days by using inverted microscopic analysis; assay type: functional, organism-based; in short: as §3
[10] = tested on: HEK-293T; test: Protonophoric activity in human HEK293T cells assessed as mitochondrial membrane depolarization at 50 uM after 10 mins by flow cytometric analysis relative to valinomycin; assay type: functional, cell-based; in short: as §2
[11] = tested on: HEK-293T; test: Protonophoric activity in human HEK293T cells assessed as mitochondrial membrane depolarization at 50 uM after 10 mins by flow cytometric analysis relative to closantel; assay type: functional, cell-based; in short: as §2

Structure (SMILES) | motility % at 5 µg/mL [1] | motility % at 10 µg/mL [2] | IC50 [3] | also measured
Cc1ccc(NC(=O)c2cc(Br)cc(Br)c2O)cc1 | 100% | 100% | – | –
COc1ccc(NC(=O)c2cc(I)ccc2O)cc1 | 100% | 100% | – | –
O=C(Nc1ccc(Cl)cc1)c1cc(I)cc(I)c1O | 100% | 0% | 5800 nM | –
O=C(Nc1ccccc1)c1cc(I)cc(I)c1O | 100% | 100% | – | –
O=C(Nc1ccccc1)c1cc(Br)cc(Br)c1O [METABROMSALAN] | 100% | 50% | – | –
CC(C)[C@@H]1NC(=O)[C@H](C)OC(=O)[C@@H](C(C)C)NC(=O)[C@@H](C(C)C)OC(=O)[C@H](C(C)C)NC(=O)[C@H](C)OC(=O)[C@@H](C(C)C)NC(=O)[C@@H](C(C)C)OC(=O)[C@H](C(C)C)NC(=O)[C@H](C)OC(=O)[C@@H](C(C)C)NC(=O)[C@@H](C(C)C)OC1=O | – | – | – | Activity [4]: Active
O=C(Nc1ccc(I)cc1)c1cc(I)cc(I)c1O | 100% | 100% | 630 nM | Activity [5]: inactive; inhibition [6]: Active; Activity [7]: inactive; inhibition [8]: inactive; inhibition [9]: inactive
Cc1ccc(NC(=O)c2cc(I)ccc2O)cc1 | 50% | 21% | – | –
O=C(Nc1ccc(Cl)cc1)c1cc(I)ccc1O | 100% | 100% | – | –
CC(C)c1ccc(NC(=O)c2cc(I)cc(I)c2O)cc1 | 100% | 100% | 1600 nM | –
O=C(Nc1ccc(Cl)cc1)c1cc(Br)cc(Br)c1O | 100% | 35% | – | –
CC(C)c1cc(C(=O)Nc2ccccc2)c(O)c(C(C)C)c1 | 100% | 50% | – | –
Cc1ccc(NC(=O)c2cc(Cl)cc(Cl)c2O)cc1 | 100% | 50% | – | –
CC(C)c1cc(C(=O)Nc2ccc(Cl)cc2)c(O)c(C(C)C)c1 | 100% | 100% | – | Activity [10]: Active; Activity [11]: Active; inhibition [6]: Active; Activity [7]: inactive; inhibition [8]: inactive; inhibition [9]: inactive
COc1ccc(NC(=O)c2cc(C(C)C)cc(C(C)C)c2O)cc1 | 50% | 25% | – | –
COc1ccc(NC(=O)c2cc(Br)cc(Br)c2O)cc1 | 100% | 50% | 5500 nM | –
Cc1ccc(NC(=O)c2cc(C(C)C)cc(C(C)C)c2O)cc1 | 50% | 25% | – | –
O=C(Nc1ccc(Cl)cc1)c1cc(Cl)cc(Cl)c1O | 100% | 29% | 12400 nM | –
O=C(Nc1ccccc1)c1cc(Cl)cc(Cl)c1O | 100% | 25% | – | –
COc1ccc(NC(=O)c2cc(I)cc(I)c2O)cc1 | 100% | 100% | 8700 nM | –
COc1ccc(NC(=O)c2cc(Cl)cc(Cl)c2O)cc1 | 100% | 50% | – | –
Cc1ccc(NC(=O)c2cc(I)cc(I)c2O)cc1 | 100% | 100% | 1700 nM | –
O=C(Nc1ccccc1)c1cc(I)ccc1O | 100% | 25% | – | –
Cc1cc(C(C#N)c2ccc(Cl)cc2)c(Cl)cc1NC(=O)c1cc(I)cc(I)c1O (stereo not given) [CLOSANTEL] | 100% | 0% | 1600 nM | Ki [3]: 468 nM; inhibition at 100 µM ([6]; 144 h): 97.6%; Activity [7]: inactive
O=C(Nc1ccc(Br)cc1)c1cc(I)cc(I)c1O | 100% | 100% | 680 nM | –
O=C(Nc1ccc(F)cc1)c1cc(I)cc(I)c1O | 100% | 100% | 880 nM | –

— ChEMBL document CHEMBL1799923, “Design, synthesis, and biological activities of closantel analogues: structural promiscuity and its impact on Onchocerca volvulus” (J Med Chem, 2011)
